Here are results for 13 compounds from ChEMBL document CHEMBL3259644, “Dibenzo[1,4,5]thiadiazepine: a hardly-known heterocyclic system with neuroprotective properties of potential usefulness in the treatment of neurodegenerative diseases” (Eur J Med Chem, 2014).

The subject of series [1] is SH-SY5Y. Briefly: Neuroprotective activity in human SH-SY5Y cells assessed as protection against rotenone-oligomycin-induced toxicity at 1 uM co-incubated with rotenone-oligomycin measured after 24 hrs by lactate dehydrogenase release assay. Format: functional. In outline: (§1)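 Co-incubation: cells (10^5/well, serum-free DMEM) given compound together with rotenone 30 µM plus oligomycin A 10 µM for 24 h. Cell death by LDH release. Protection: basal LDH subtracted from toxin-induced release, normalized to 100%, then subtracted from 100. Mean of 4 independent experiments in triplicate.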

The nature of series [2]: Cytotoxicity against human SH-SY5Y cells assessed as cell viability at 3 uM after 24 hrs by lactate dehydrogenase release assay. Format: cell-based. Particulars: read-out: Activity. In outline:
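Cells plated at 10^5 per well at least 48 h beforehand, in serum-free DMEM, before confluence. Exposed to compound at 3 µM for 24 h. LDH released to medium measured by colorimetric kit (492/620 nm), expressed as extracellular versus total LDH.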

Series [3] in a line: Permeability of the compound by PAMPA. Format: physicochemical. To be noted: read-out: permeability. In outline:
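PAMPA-BBB: filter impregnated with porcine brain lipid in dodecane (20 mg/mL). Compound at 100 µg/mL in PBS pH 7.4:ethanol 70:30 in donor. Acceptor held PBS:ethanol 70:30. Incubated 240 min at 25 °C. Acceptor concentration read by UV-Vis at five wavelengths, in four wells, at least three runs. Mean ± SD. 10 reference drugs validated each run.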

The test system of series [4] is SH-SY5Y. The experiment in a line: Neuroprotective activity in human SH-SY5Y cells assessed as protection against rotenone-oligomycin-induced toxicity at 0.3 uM preincubated for 24 hrs before rotenone-oligomycin addition measured after 24 hrs by lactate dehydrogenase release assay. The series is classed as functional. In outline: (§2)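 Pre-incubation: compound given to cells (10^5/well, serum-free DMEM) for 24 h. Medium then replaced with fresh medium holding compound plus rotenone 30 µM and oligomycin A 10 µM for another 24 h. LDH release read. Protection = 100 minus normalized toxin-induced LDH release above basal. Mean of 4 independent experiments in triplicate.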

Series [5] deals with SH-SY5Y. The experiment in a line: Neuroprotective activity in human SH-SY5Y cells assessed as protection against rotenone-oligomycin-induced toxicity at 0.3 uM co-incubated with rotenone-oligomycin measured after 24 hrs by lactate dehydrogenase release assay. Format: functional. In outline:
as §1

The target of another series is Cholinesterase (Equus caballus, UniProt P81908). Briefly: Inhibition of horse serum BuChE using butyrylthiocholine as substrate by UV spectroscopic analysis.
Series [6] has as its system SH-SY5Y. The experiment in a line: Neuroprotective activity in human SH-SY5Y cells assessed as protection against rotenone-oligomycin-induced toxicity at 3 uM preincubated for 24 hrs before rotenone-oligomycin addition measured after 24 hrs by lactate dehydrogenase release assay. Format: functional. In outline: as §2
The test system of series [7] is SH-SY5Y. Briefly: Neuroprotective activity in human SH-SY5Y cells assessed as protection against rotenone-oligomycin-induced toxicity at 3 uM co-incubated with rotenone-oligomycin measured after 24 hrs by lactate dehydrogenase release assay. Format: functional. In outline:
as §1

Series [8] relates to SH-SY5Y. The experiment in a line: Neuroprotective activity in human SH-SY5Y cells assessed as protection against rotenone-oligomycin-induced toxicity at 1 uM preincubated for 24 hrs before rotenone-oligomycin addition measured after 24 hrs by lactate dehydrogenase release assay. Format: functional. In outline: as §2
Series [9] concerns SH-SY5Y. Briefly: Inhibition of calcium channel in human SH-SY5Y cells assessed as blockade of K+-evoked cytosolic calcium increase at 3 uM after 15 mins using Fluo-4/AM by fluorescence microplate reader analysis. The series is classed as cell-based. In outline:
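Confluent cells loaded with Fluo-4/AM 4 µM for 1 h at 37 °C, washed twice in Krebs-Hepes, then 15 min at room temperature. Compound (3 µM) applied 10 min before K+ raised to 70 mM final. Triton X-100 (5%) and MnCl2 (1 mM) gave maximal and basal fluorescence. Nifedipine 3 µM as positive control. Mean of 3 experiments.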

The subject of series [10] is SH-SY5Y. The experiment in a line: Antioxidant activity in human SH-SY5Y cells assessed as rotenone-oligomycin-induced sequestering of mitochondrial free radicals at 0.3 uM after 120 mins using DCFH-DA by fluorescence microplate reader analysis. The series is classed as functional. In outline:
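Intracellular ROS probe: cells grown to confluence, loaded with 10 µM DCFH-DA for 45 min, basal fluorescence read. Rotenone 30 µM, oligomycin A 10 µM and compound 0.3 µM then added together at t = 0. Fluorescence change read after 120 min (ex 485/em 520 nm). Trolox 0.3 µM served as positive control. Mean of 3 independent experiments.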

Molecules are shown by their SMILES.

Cholinesterase, sequence (P81908 whole entry): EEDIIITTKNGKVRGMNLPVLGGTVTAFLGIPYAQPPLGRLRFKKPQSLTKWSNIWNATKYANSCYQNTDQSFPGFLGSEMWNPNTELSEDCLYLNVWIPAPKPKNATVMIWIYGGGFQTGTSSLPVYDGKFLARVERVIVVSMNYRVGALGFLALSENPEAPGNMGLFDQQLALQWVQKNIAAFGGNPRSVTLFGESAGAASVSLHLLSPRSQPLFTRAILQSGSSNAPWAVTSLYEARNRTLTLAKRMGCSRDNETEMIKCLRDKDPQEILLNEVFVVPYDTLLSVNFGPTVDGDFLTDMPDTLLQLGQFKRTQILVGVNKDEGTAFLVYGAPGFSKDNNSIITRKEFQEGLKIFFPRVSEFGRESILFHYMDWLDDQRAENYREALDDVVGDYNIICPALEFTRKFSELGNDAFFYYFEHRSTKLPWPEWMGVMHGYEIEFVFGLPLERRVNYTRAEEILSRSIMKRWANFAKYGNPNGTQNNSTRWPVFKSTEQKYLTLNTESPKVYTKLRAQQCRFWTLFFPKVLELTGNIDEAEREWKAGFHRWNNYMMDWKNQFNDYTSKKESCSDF

For `CC(=O)n1[nH]c2ccc([N+](=O)[O-])cc2sc2ccccc21`, the Activity with SH-SY5Y [1] worked out at 27.8%; in the series on SH-SY5Y [4], 83.8%; in the series on SH-SY5Y [5], 26.2%; in the series with SH-SY5Y [6], 72.7%; in the series with SH-SY5Y [7], 21.9%; with SH-SY5Y [8], 75.8%. In series [2], the viability at 24 h, 3 µM is 100%. In addition, in series [3], the Papp was determined as 3.9 ×10⁻⁶ cm/s. The IC50 (commonly the concentration that inhibits the measured activity by half) against Cholinesterase was above 100 µM.
Consider `COC(=O)C1=C(C)NC(C)=C(C(=O)OC)C1c1ccccc1[N+](=O)[O-]`, for which the inhibition (commonly the change of the read-out against control, counted positive when it falls) in the series with SH-SY5Y [9] is 47.9%.
With `CC(=O)n1c2ccccc2sc2cc(Cl)ccc2n1C(C)=O`, the Activity was 59.2% in the series on SH-SY5Y [1]; 24.3% in the series with SH-SY5Y [10]; 64.8% with SH-SY5Y [4]; 49% with SH-SY5Y [5]; 81.5% in the series with SH-SY5Y [6]; 63.2% in the series with SH-SY5Y [7]. Further, the Activity with SH-SY5Y [8] stood at 76.6%. In series [2], the viability at 24 h, 3 µM amounted to 100%. For the same compound, in series [3], the Papp is 10.1 ×10⁻⁶ cm/s. For the same compound, at Cholinesterase, the IC50 is above 100 µM. Further, in the series on SH-SY5Y [9], the inhibition amounted to 21.5%.
For `O=C(CCN1CCCCC1)n1c2ccccc2sc2ccc(Cl)cc2n1C(=O)CCN1CCCCC1`, the Activity with SH-SY5Y [1] is listed as 55.4%; in the series on SH-SY5Y [10], 18.8%; in the series on SH-SY5Y [4], 84.6%; with SH-SY5Y [5] it was 53%; with SH-SY5Y [6], 96.4%; in the series on SH-SY5Y [7], 63%. Moreover, the Activity in the series on SH-SY5Y [8] worked out at 90.4%. Further, in [2], the viability at 24 h, 3 µM was 100%. For the same compound, the Papp in series [3] was determined as 5.3 ×10⁻⁶ cm/s. For the same compound, the IC50 at Cholinesterase is above 100 µM. Further, in the series with SH-SY5Y [9], the inhibition was 16.2%.
For `Cc1c(C)c2c(c(C)c1O)CCC(C)(C(=O)O)O2` (stereo unspecified) [TROLOX], the Activity in the series with SH-SY5Y [10] is on record as 22.3%; in the series on SH-SY5Y [6], 56.1%; in the series with SH-SY5Y [7], 55.7%.
`CN(C)CCC(=O)n1c2ccccc2sc2ccc(Cl)cc2n1C(=O)CCN(C)C`: the Activity with SH-SY5Y [1] was 20.4%; in the series with SH-SY5Y [4] it was 75.9%; in the series on SH-SY5Y [5], 8.1%; with SH-SY5Y [6], 96.1%; with SH-SY5Y [7], 15.9%; in the series on SH-SY5Y [8], 92.1%. Further, the viability at 24 h, 3 µM in series [2] was 100%. In [3], the Papp worked out at 14.2 ×10⁻⁶ cm/s. Further, half-maximal inhibition at Cholinesterase (IC50) required 0.7 µM.
`COc1ccc2c(c1)sc1ccccc1n(C(C)=O)n2C(C)=O`: the Activity is recorded as 50.1% in the series with SH-SY5Y [1]; 21.6% with SH-SY5Y [10]; 89.7% with SH-SY5Y [4]; 49.9% in the series with SH-SY5Y [5]; 95.7% in the series with SH-SY5Y [6]; 53.8% in the series on SH-SY5Y [7]. For the same compound, the Activity in the series on SH-SY5Y [8] was found to be 97%. Besides, the viability at 24 h, 3 µM in series [2] is 100%. For the same compound, in series [3], the Papp was determined as 12.6 ×10⁻⁶ cm/s. The IC50 at Cholinesterase is above 100 µM. Also, the inhibition with SH-SY5Y [9] worked out at 13.1%.
In the case of `CN1CCN(CC(=O)n2c3ccccc3sc3ccc(Cl)cc3n2C(=O)CN2CCN(C)CC2)CC1`, the Activity with SH-SY5Y [1] was determined as 42.6%; in the series with SH-SY5Y [10] it was 24.3%; in the series with SH-SY5Y [4], 86%; in the series on SH-SY5Y [5] it was 50.6%; with SH-SY5Y [6] it was 97.5%; with SH-SY5Y [7], 35.7%. Further, the Activity in the series with SH-SY5Y [8] came out at 96.4%. Moreover, in series [2], the viability at 24 h, 3 µM is 100%. The Papp in series [3] worked out at 5.9 ×10⁻⁶ cm/s. The compound further had an IC50 at Cholinesterase above 100 µM. The inhibition with SH-SY5Y [9] turned out to be 9.3%.
`O=C(CN1CCCCC1)n1c2ccccc2sc2cccc(Cl)c2n1C(=O)CN1CCCCC1`: the Activity in the series with SH-SY5Y [1] amounted to 38.2%; in the series with SH-SY5Y [4] it was 90.5%; in the series with SH-SY5Y [5], 43.3%; in the series on SH-SY5Y [6], 83.4%; in the series with SH-SY5Y [7] it was 35.6%; in the series on SH-SY5Y [8], 83.9%. Moreover, the viability at 24 h, 3 µM in series [2] was found to be 100%. In addition, in [3], the Papp is 7.3 ×10⁻⁶ cm/s. Moreover, 0.9 µM corresponded to half-maximal inhibition against Cholinesterase (IC50).
For the compound `O=C(CCN1CCCC1)n1c2ccccc2sc2ccc(Cl)cc2n1C(=O)CCN1CCCC1`, the Activity in the series on SH-SY5Y [1] amounted to 45.9%; in the series on SH-SY5Y [4] it was 99.3%; in the series on SH-SY5Y [5], 40.7%; in the series with SH-SY5Y [6], 92.4%; in the series with SH-SY5Y [7], 32.7%; with SH-SY5Y [8], 94.6%. Also, in [2], the viability at 24 h, 3 µM was 100%. Also, in series [3], the Papp turned out to be 3.7 ×10⁻⁶ cm/s. The compound also returned an IC50 against Cholinesterase above 100 µM.
Regarding `CC(=O)n1c2ccccc2sc2cc(C(F)(F)F)ccc2n1C(C)=O`, the Activity is 35% in the series with SH-SY5Y [1]; 76.4% with SH-SY5Y [4]; 20.7% in the series with SH-SY5Y [5]; 92.2% in the series on SH-SY5Y [6]; 35.8% in the series with SH-SY5Y [7]; 91.1% in the series with SH-SY5Y [8]. In series [2], the viability at 24 h, 3 µM amounted to 100%. In addition, in series [3], the Papp was determined as 4 ×10⁻⁶ cm/s. Besides, the IC50 against Cholinesterase is above 100 µM.
Regarding `Clc1ccc2c(c1)Sc1ccccc1N=N2`, the Activity in the series on SH-SY5Y [1] worked out at 31.4%; in the series with SH-SY5Y [4], 90.3%; with SH-SY5Y [5] it was 40.5%; with SH-SY5Y [6] it was 84.4%; with SH-SY5Y [7], 38.8%; in the series on SH-SY5Y [8], 90.2%. The viability at 24 h, 3 µM in series [2] came out at 100%. Besides, the Papp in series [3] was 12.3 ×10⁻⁶ cm/s. Further, the half-maximal inhibitory concentration (IC50) against Cholinesterase is above 100 µM.
On to `CC(=O)n1c2ccccc2sc2ccc(Cl)cc2n1C(C)=O`, for which the Activity with SH-SY5Y [1] was 38.3%; with SH-SY5Y [4], 79.8%; with SH-SY5Y [5], 9.3%; in the series with SH-SY5Y [6], 91.1%; in the series on SH-SY5Y [7], 38.3%; in the series with SH-SY5Y [8], 88.9%. Also, in [2], the viability at 24 h, 3 µM came to 100%. Moreover, in series [3], the Papp was found to be 12.3 ×10⁻⁶ cm/s. The compound also showed an IC50 against Cholinesterase above 100 µM.
